Experimental data as given in PMC2413043 (The Journal of Experimental Medicine, 2008).

Assays:
MKP-1 [1] = experiment: MKP-1 expression in RAW cells by immunoblot; type: cell-based, mouse; details: LPS and TSA 1 h
TNF-α, IL-6, and IL-1β = experiment: Inflammatory cytokine RNA levels by Northern blotting in RAW cells; type: cell-based, mouse; details: RAW cells treated with LPS and TSA 4 h
Outline: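 RAW 264.7 cells (DME, 10% FBS) treated with LPS and TSA for 4 h. Total RNA was isolated with TRIZOL and analysed by Northern blotting with probes for TNF-α, IL-1β and IL-6, with GAPDH as loading control.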

TNF-α and IL-1β = experiment: Liver TNF-α and IL-1β mRNA by RT-PCR; type: in vivo, mouse; details: liver 4 h after LPS, two representative mice
Outline: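 Mice were dosed with TSA each day from day −2 and challenged with LPS on day 0. Liver RNA was harvested 4 h after LPS. RT-PCR was run for TNF-α and IL-1β, or for COX-2 and CXCL2, with two mice per group.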

phospho-ERK1 = type: cell-based; details: MKP-1 immunoprecipitated from RAW cells treated with LPS and TSA 4 h
Outline: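 RAW 264.7 cells grown in DME with 10% FBS were treated with LPS plus TSA, or with control, for 4 h. Endogenous MKP-1 was immunoprecipitated from the lysates and incubated with recombinant phospho-p38 or phospho-ERK1. Remaining phosphorylation was detected by immunoblotting with phospho-p38 or phospho-ERK antibodies. The amount of phospho-substrate added was shown as an input lane.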

MKK3/6 = experiment: Phosphorylation of MKK3/6 by immunoblot in RAW cells; type: cell-based, mouse; details: TSA 30 ng/ml 1 h and/or LPS 100 ng/ml 30 min
Outline: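 RAW 264.7 cells grown in DME with 10% FBS were pretreated with TSA 30 ng/ml for 1 h, then given LPS 100 ng/ml for 30 min. Lysates were immunoblotted with phospho-specific antibodies to MAPK cascade members (phospho-MKK3/6, phospho-Elk-1).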

p38 [2] = experiment: Phosphorylation of p38 by immunoblot in RAW cells; type: cell-based, mouse; details: RAW cells pretreated 30 ng/ml TSA 1 h, 100 ng/ml LPS 30 min
Outline: (§1)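 RAW 264.7 cells (DME, 10% FBS) pretreated with TSA 30 ng/ml for 1 h, then LPS 100 ng/ml for 30 min. Whole-cell lysates were immunoblotted with antibodies to phosphorylated and total forms of the MAPK in question.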

MKP-1 and p38 = experiment: MKP-1/p38 association by co-immunoprecipitation in RAW cells; type: cell-based, mouse; details: co-IP
Outline: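 RAW 264.7 cells were treated with LPS and/or TSA for 1 h. Lysates were immunoprecipitated with anti-p38 or anti-MKP-1, and precipitates were immunoblotted reciprocally for MKP-1 or p38. The experiment was repeated twice.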

MKP-1-ERα and ERK1 = experiment: MKP-1-ERα/ERK1 interaction by co-immunoprecipitation in HeLa cells; type: cell-based; details: His6-ERK1, LPS and TSA 1 h
Outline: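 HeLa cells in DME with 10% FBS were co-transfected by Lipofectamine 2000 with MKP-1(WT)-ERα or MKP-1(K57R)-ERα plus His6-ERK1. Fusion expression was induced with 200 nM 4-hydroxytamoxifen, then cells were treated with LPS and TSA for 1 h. Lysates were immunoprecipitated and immunoblotted with anti-ERα (MKP-1 tag) and anti-His6 (ERK1 tag).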

MKP-1 [3] = experiment: MKP-1 acetylation, [3H]sodium acetate labelled RAW cells; type: cell-based, mouse; details: [3H]sodium acetate 1 h, TSA 0.5 h, 100 ng/ml LPS 0–3 h
Outline: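 RAW 264.7 cells metabolically labelled with [3H]sodium acetate for 1 h, plus TSA for 0.5 h, then LPS 100 ng/ml for 0–3 h. Lysates were immunoprecipitated with anti-MKP-1 and resolved by SDS-PAGE. Acetylation was detected by autoradiography; MKP-1 was immunoblotted as loading control.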

TNF-α [4] = experiment: TNF-α in media of primary macrophages by ELISA; type: cell-based, mouse; details: TSA and LPS, 4 h, n = 2 ± SD
Outline: (§2)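 Primary peritoneal macrophages collected by PBS lavage from resting WT or MKP-1−/− mice, not thioglycolate-elicited; the mice were on a C57BL/6J background. Cells stimulated with TSA, LPS or both. After 4 h, TNF-α and IL-1β in the media were measured by ELISA; n = 2, mean ± SD.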

mouse liver = experiment: LPS-induced liver inflammation, histology; type: in vivo; details: hematoxylin and eosin
Outline: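 Mice received saline (control) or TSA i.p. each day from day −2, then an i.p. LPS injection on day 0. Livers were harvested 2 h or 2 d after LPS, sectioned and stained with hematoxylin and eosin to assess leukocyte infiltration, edema and necrosis.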

TNF-α [5] = experiment: Serum TNF-α by ELISA in LPS-treated mice; type: in vivo, mouse; details: TSA daily from day −2, LPS day 0, serum 2 h after LPS, n = 2 ± SD
IL-1β = IL-1β in media of primary macrophages by ELISA; type: cell-based, mouse; details: TSA and LPS, 4 h, n = 2 ± SD
Outline: as §2

p38 [6] = experiment: Phospho-p38 in primary peritoneal macrophages; type: cell-based, mouse; details: LPS, TSA or both
Outline: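 Resident (non-thioglycolate-elicited) peritoneal macrophages were collected by PBS lavage from WT and MKP-1−/− mice. Cells were stimulated with LPS, TSA or both, and lysates were immunoblotted for total and phospho-p38.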

MKP-1 [7] = experiment: MKP-1 acetylation in mouse liver by immunoprecipitation; type: in vivo; details: TSA pretreatment 4 h, LPS 16 h; IP MKP-1, blot Ac-Lys
Outline: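 Mice pretreated with TSA for 4 h, then given LPS for 16 h. Liver lysates were immunoprecipitated with anti-MKP-1 and immunoblotted with anti-acetyl-lysine or anti-MKP-1.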

MKP-1 and p300 = experiment: MKP-1 interaction with p300 by co-immunoprecipitation in RAW cells; type: cell-based, mouse; details: RAW cells treated with TSA; IP p300, blot MKP-1
WT mice = experiment: LPS-induced mortality in WT mice; type: in vivo, mouse; details: Fig. S4 B
p38 [8] = experiment: Phospho-p38 in RAW cells with MKP-1 siRNA or control siRNA; type: cell-based, mouse
Outline: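 RAW cells stably transfected with vectors encoding hairpin siRNA against MKP-1 nucleotides 67–85 or 743–761, or a control sequence, with separate clones isolated. Knockdown was confirmed by MKP-1 immunoblot. Clones were treated with LPS and TSA, and lysates were immunoblotted for NOS2 and MAPK family members, including phospho-p38.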

ERK1/2 = experiment: Phosphorylation of ERK1/2 by immunoblot in RAW cells; type: cell-based, mouse; details: RAW cells pretreated 30 ng/ml TSA 1 h, 100 ng/ml LPS 30 min
Outline: as §1

In the case of `CC(/C=C/C(=O)NO)=C\[C@@H](C)C(=O)c1ccc(N(C)C)cc1` [TSA, trichostatin A], the MKP-1 expression (MKP-1 [1]) is reported as “increases the expression of MKP-1 levels”, the “expression of IL-1β” value (TNF-α, IL-6, and IL-1β) is reported as “inhibits” and the “expression of IL-6” value (TNF-α, IL-6, and IL-1β) is reported as “inhibits”. For the same compound, the “expression of TNF-α” value (TNF-α, IL-6, and IL-1β) was “inhibits”, the “LPS-induced IL-1β mRNA in liver” value (TNF-α and IL-1β) was “decreases” and the “LPS-induced TNF-α mRNA in liver” value (TNF-α and IL-1β) was “decreases”. The “removal of phosphate from recombinant phospho-ERK1 by MKP-1” value (phospho-ERK1) was “removes more phosphate from recombinant phospho-ERK1 than MKP-1 from control cells”, the “phosphorylation of MKK3/6” value (MKK3/6) was “does not affect phosphorylation of the upstream MAPKK MKK3/6” and the “LPS-induced phosphorylation of p38” value (p38 [2]) was “decreases phosphorylation of p38”. For the same compound, the “association between p38 and MKP-1” value (MKP-1 and p38; LPS and TSA 1 h) was “increases the association between p38 and MKP-1 in cells”, the “interaction between MKP-1 and p38, TSA alone” value (MKP-1 and p38; TSA without LPS) was “increases the interaction between MKP-1 and p38, even in the absence of LPS” and the “interaction of ERK1 and MKP-1 (WT vs mutant K57R)” value (MKP-1-ERα and ERK1) was “increases the interaction of ERK1 and WT, but not mutant, MKP-1 in cells”. The MKP-1 acetylation (MKP-1 [3]) was “increases MKP-1 acetylation”, the “suppression of TNF-α, MKP-1−/− macrophages” value (TNF-α [4]) was 27% and the “suppression of TNF-α, WT macrophages” value (TNF-α [4]) was 87%. The “LPS-induced leukocyte infiltration / inflammation in liver” value (mouse liver; livers 2 h after LPS) was “decreases LPS-induced inflammation”, the “LPS-induced hepatocyte edema and necrosis” value (mouse liver; livers 2 d after LPS) was “limits LPS-induced hepatocyte edema and necrosis” and the “decrease of serum TNF-α, MKP-1−/− mice” value (TNF-α [5]) was 22%. The “decrease of IL-1β, MKP-1 KO macrophages” value (IL-1β) was 34%, the “decrease of IL-1β, WT macrophages” value (IL-1β) was 85% and the “phospho-p38, WT vs MKP-1−/− primary macrophages” value (p38 [6]) was “only suppresses phospho-p38 in macrophages from WT mice, not in macrophages from MKP-1^−/− mice”. The “acetylation of MKP-1 in liver” value (MKP-1 [7]) was “increases acetylation of MKP-1 in vivo”, the “MKP-1 association with p300” value (MKP-1 and p300) was “MKP-1 associates with p300 in TSA-treated macrophages” and the “mortality after LPS, dose response to TSA” value (WT mice) was “decreases mortality after LPS in a dose-responsive manner”. The “LPS-induced phospho-p38, control siRNA cells” value (p38 [8]; RAW cells expressing control hairpin RNA, LPS and TSA) was “limits this increase”, the “effect of TSA on phospho-p38, MKP-1 siRNA cells” value (p38 [8]; RAW cells with siRNA of MKP-1, LPS and TSA) was “siRNA of MKP-1 blocks the effect of TSA” and the “LPS-induced phosphorylation of ERK1/2” value (ERK1/2) was “decreases”.
